Measured values from different studies.
Lines come from different studies, so protocols differ.
Target: Phosphatidylinositol 4-phosphate 5-kinase type-1 alpha (PIP5K1A, Homo sapiens, UniProt Q99755)

C1=C/COCc2cc(ccc2OCCN2CCCC2)Nc2nccc(n2)-c2cccc(c2)COC/1  remaining binding (binding; 0.1 µM): 20%
C[C@]1(O)CCCN(c2nc(Nc3ccc(S(=O)(=O)N[C@H]4CC[C@H](CN5CCN(c6ccc(C7CCC(=O)NC7=O)cc6F)CC5)CC4)cc3F)ncc2C(F)(F)F)C1 (stereo partly shown)  remaining binding (binding, competition with immobilised ligand; 1 µM): 94%
CN1CCN(C(=O)c2ccc(NC(=O)Nc3ccc(N(C)c4ccnc(Nc5ccc(CS(C)(=O)=O)cc5)n4)cc3)cc2)CC1  remaining binding (binding; 1 µM): 9.3%
CC#CC(=O)N1CCC[C@H]1c1nc(-c2ccc(C(=O)Nc3ccccn3)cc2)c2c(N)nccn12  inhibition (enzyme activity, inhibitor; 1 µM): 12%
CCCCC(=O)Nc1ccc(-c2ccc3ncn(CCC)c(=O)c3c2)cn1  remaining binding (binding, competition with immobilised ligand; 0.5 µM): 100%
COc1ccc2[nH]c3c4[nH]c5ccc(OC)cc5c4c4c(c3c2c1)C(=O)NC4=O  remaining binding (binding; 1 µM): 100%
COc1ccc2oc(-c3ccc4nc(N)oc4c3)c/c(=N\c3ccccc3NC(=O)CCN)c2c1  remaining binding (binding; 1 µM): 95%
C=CC(=O)N1CCC([C@@H]2CCNc3c(C(N)=O)c(-c4ccc(Oc5ccccc5)cc4)nn32)CC1  inhibition (enzyme activity, inhibitor; 1 µM): 16%
CC(C)S(=O)(=O)c1ccc2nccc(Nc3ccc4sc(C5CCCC5)nc4c3)c2c1  activity vs control (enzyme activity, inhibitor; 1 µM): 104%
C[C@]1(O)CCCN(c2nc(Nc3ccc(S(=O)(=O)N[C@H]4CC[C@H](CN5CCN(c6ccc(C7CCC(=O)NC7=O)cc6F)CC5)CC4)cc3Cl)ncc2C(F)(F)F)C1 (stereo partly shown)  remaining binding (binding, competition with immobilised ligand; 1 µM): 93%
